ChEMBL document CHEMBL3808334, “Synthesis and in vitro evaluation of novel triazine analogues as anticancer agents and their interaction studies with bovine serum albumin” (Eur J Med Chem, 2016)

Legend:
[1] = Growth inhibition of human Hs 578T cells assessed as cell growth at 10^-4 M incubated for 48 hrs by sulforhodamine B assay; format: functional; details: read-out: Activity
CCRF-CEM [2] = assay: Growth inhibition of human CCRF-CEM cells incubated for 48 hrs by sulforhodamine B assay; format: functional
Summary of the method: (§1)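 Leukemia line in the five-dose format: five concentrations from 10-fold or ½-log serial dilutions. Plated at 5,000–40,000 cells per well, preincubated 24 h, then compound added for 48 h at 37 °C, 5% CO₂. Sulforhodamine B absorbance read at 515 nm. Growth is computed against time-zero (Tz) and control (C) readings; GI₅₀ is where [(Ti−Tz)/(C−Tz)]×100 = 50.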

[3] = Growth inhibition of human COLO205 cells incubated for 48 hrs by sulforhodamine B assay; format: functional; details: COLO 205, 48 h
Summary of the method: (§2)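 Cells seeded at 5,000–40,000/well according to doubling time and preincubated 24 h at 37 °C, 5% CO2. Time-zero plates were TCA-fixed. DMSO concentrate was diluted in medium with 50 µg/ml gentamicin to give five concentrations (10-fold or ½ log steps), then exposed 48 h. Cells were TCA-fixed, stained with 0.4% SRB and read at 515 nm. Percent growth was taken against time-zero and control; GI50, TGI and LC50 derived.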

[4] = Growth inhibition of human SF539 cells incubated for 48 hrs by sulforhodamine B assay; format: functional; details: SF-539, 48 h
Summary of the method: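 Cells were plated at 5,000–40,000 per well according to doubling time and preincubated 24 h at 37 °C in 5% CO2; time-zero plates were then TCA-fixed. Five concentrations (10-fold or ½-log dilutions, DMSO stock) were incubated 48 h. Cells were TCA-fixed, stained with 0.4% SRB and read at 515 nm. GI50 was taken where [(Ti−Tz)/(C−Tz)]×100 = 50.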

786-0 [5] = assay: Growth inhibition of human 786-0 cells assessed as cell growth at 10^-5 M incubated for 48 hrs by sulforhodamine B assay; format: functional; details: 786-0, 48 h, read-out: Activity
Summary of the method: (§3)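 Five-dose assay: five concentrations from 10-fold or ½-log serial dilutions. Cells are plated at 5,000–40,000 per well according to doubling time, grown 24 h, then exposed 48 h at 37 °C, 5% CO₂. Fixed with cold 50% TCA (final addition) for 60 min at 4 °C and stained with 0.4% SRB in 1% acetic acid. Bound dye is solubilized in 10 mM Tris base and read at 515 nm. GI₅₀ is where [(Ti−Tz)/(C−Tz)]×100 = 50, with a time-zero plate as Tz.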

A498 [6] = assay: Growth inhibition of human A498 cells assessed as cell growth at 10^-8 M incubated for 48 hrs by sulforhodamine B assay; format: functional; details: A498, 48 h, read-out: Activity; summary of the method: as §3
K562 = assay: Growth inhibition of human K562 cells assessed as cell growth at 10^-7 M incubated for 48 hrs by sulforhodamine B assay; format: functional; details: K562, 48 h, read-out: Activity
EKVX = assay: Growth inhibition of human EKVX cells assessed as cell growth at 10^-7 M incubated for 48 hrs by sulforhodamine B assay; format: functional; details: read-out: Activity; summary of the method: as §2
[7] = Growth inhibition of human HOP62 cells assessed as cell growth at 10^-7 M incubated for 48 hrs by sulforhodamine B assay; format: functional; details: HOP-62, 48 h, read-out: Activity
SK-MEL-28 = assay: Growth inhibition of human SK-MEL-28 cells assessed as cell growth at 10^-4 M incubated for 48 hrs by sulforhodamine B assay; format: functional; details: SK-MEL-28, 48 h, read-out: Activity
786-0 [8] = assay: Growth inhibition of human 786-0 cells assessed as cell growth at 10^-4 M incubated for 48 hrs by sulforhodamine B assay; format: functional; details: 786-0, 48 h, read-out: Activity; summary of the method: as §3
[9] = Growth inhibition of human IGROV1 cells assessed as cell growth at 10 uM incubated for 48 hrs by sulforhodamine B assay; format: functional; details: IGROV-1, 48 h, read-out: Activity
A498 [10] = assay: Growth inhibition of human A498 cells assessed as cell growth at 10 uM incubated for 48 hrs by sulforhodamine B assay; format: functional; details: A498, 48 h, read-out: Activity
Summary of the method: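 One-dose screen at 10 µM final. Cells are plated at 5,000–40,000 per well according to doubling time and preincubated 24 h at 37 °C, 5% CO₂. Compound (DMSO stock diluted in medium with 50 µg/ml gentamicin) is then added for 48 h. Growth percent is read by sulforhodamine B staining, absorbance at 515 nm.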

MDA-MB-231 = assay: Growth inhibition of human MDA-MB-231 cells assessed as cell growth at 10 uM incubated for 48 hrs by sulforhodamine B assay; format: functional; details: MDA-MB-231, 48 h, read-out: Activity
CCRF-CEM [11] = assay: Growth inhibition of human CCRF-CEM cells assessed as cell growth at 10^-8 M incubated for 48 hrs by sulforhodamine B assay; format: functional; details: read-out: Activity; summary of the method: as §1
A549 = assay: Growth inhibition of human A549/ATCC cells assessed as cell growth at 10^-8 M incubated for 48 hrs by sulforhodamine B assay; format: functional; details: A549, 48 h, read-out: Activity; summary of the method: as §3
NCI-H322M = assay: Growth inhibition of human NCI-H322M cells assessed as cell growth at 10^-8 M incubated for 48 hrs by sulforhodamine B assay; format: functional; details: read-out: Activity
U-251 = assay: Growth inhibition of human U251 cells assessed as cell growth at 10^-8 M incubated for 48 hrs by sulforhodamine B assay; format: functional; details: U-251, 48 h, read-out: Activity
[12] = Growth inhibition of human UACC62 cells assessed as cell growth at 10^-6 M incubated for 48 hrs by sulforhodamine B assay; format: functional; details: UACC-62, 48 h, read-out: Activity
HT-29 = assay: Growth inhibition of human HT-29 cells assessed as cell growth at 10^-5 M incubated for 48 hrs by sulforhodamine B assay; format: functional; details: HT-29, 48 h, read-out: Activity
[13] = Growth inhibition of human SF268 cells assessed as cell growth at 10 uM incubated for 48 hrs by sulforhodamine B assay; format: functional; details: SF-268, 48 h, read-out: Activity
Albumin = Albumin (Bos taurus, UniProt P02769); assay: Binding affinity to bovine serum albumin assessed as hyperchromicity in absorption spectra up to 20 uM after 5 mins by UV-visible spectroscopic analysis relative to control; format: ADME; details: cattle, isolated protein
Summary of the method: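 UV-visible absorption titration of 10 µM BSA in 0.1 M phosphate buffer pH 7.4 with increasing compound, 0–20 µM. Compounds diluted from DMSO stocks into buffer. Spectra recorded 200–800 nm in a 1 cm quartz cell at 300 K after 5 min equilibration. The BSA band is at 279 nm; changes are compared with BSA alone.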

[14] = read-out: LC50 (the source's name)
[15] = read-out: pLC50 (the source's name) (converted)

Chain of Albumin (P02769 whole entry): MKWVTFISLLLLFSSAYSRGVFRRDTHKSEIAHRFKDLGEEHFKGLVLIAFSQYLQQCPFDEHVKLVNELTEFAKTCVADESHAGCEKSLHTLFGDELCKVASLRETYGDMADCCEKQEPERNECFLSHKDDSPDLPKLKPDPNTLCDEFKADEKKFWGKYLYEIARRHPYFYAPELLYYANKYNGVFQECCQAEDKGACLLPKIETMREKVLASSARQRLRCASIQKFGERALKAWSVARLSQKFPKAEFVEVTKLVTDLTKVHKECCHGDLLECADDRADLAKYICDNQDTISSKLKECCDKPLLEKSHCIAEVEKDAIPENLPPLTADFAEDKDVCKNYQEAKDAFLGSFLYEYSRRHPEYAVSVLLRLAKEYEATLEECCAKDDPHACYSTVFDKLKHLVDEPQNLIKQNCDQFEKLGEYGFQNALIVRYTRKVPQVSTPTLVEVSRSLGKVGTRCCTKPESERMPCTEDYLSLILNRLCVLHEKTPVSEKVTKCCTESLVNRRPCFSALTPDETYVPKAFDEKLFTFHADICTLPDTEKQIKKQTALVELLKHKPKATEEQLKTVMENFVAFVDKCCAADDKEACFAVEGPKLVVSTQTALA

| SMILES | growth at 100 µM [1] | GI50 (CCRF-CEM [2]; read-out: GI50) | CC50 (CCRF-CEM [2]; [14]) | TGI (CCRF-CEM [2]; read-out: TGI) | GI50 (CCRF-CEM [2]; read-out: pGI50 (converted)) | CC50 (CCRF-CEM [2]; [15]) | TGI (CCRF-CEM [2]; read-out: pTGI (converted)) | GI50 ([3]; read-out: GI50) | LC50 ([3]; read-out: LC50) | TGI ([3]; read-out: TGI) | GI50 ([3]; read-out: pGI50 (converted)) | LC50 ([3]; read-out: pLC50 (converted)) | TGI ([3]; read-out: pTGI (converted)) | GI50 ([4]; read-out: GI50) | CC50 [4, 14] | TGI ([4]; read-out: TGI) | GI50 ([4]; read-out: pGI50 (converted)) | CC50 [4, 15] | TGI ([4]; read-out: pTGI (converted)) | growth at 10 µM (786-0 [5]) | also measured |
| --- | --- | --- | --- | --- | --- | --- | --- | --- | --- | --- | --- | --- | --- | --- | --- | --- | --- | --- | --- | --- | --- |
| c1ccc(-c2nc(Nc3ccc(-c4nc5ccccc5[nH]4)cc3)nc(N3CCOCC3)n2)cc1 | -43% | 0.544 µM | > 100 µM | 3.12 µM | 0.55 µM | > 100 µM | 3.09 µM | 1.41 µM | 6.92 µM | 3.13 µM | 1.41 µM | 6.92 µM | 3.16 µM | 1.42 µM | 6.09 µM | 2.94 µM | 1.41 µM | 6.03 µM | 2.95 µM | -88% | growth at 0.01 µM (A498 [6]): 86%; growth at 0.1 µM (K562): 96%; growth at 0.1 µM (EKVX): 88%; growth at 0.1 µM [7]: 93%; growth at 100 µM (SK-MEL-28): -72%; growth at 100 µM (786-0 [8]): -71%; growth at 10 µM [9]: -38.1%; growth at 10 µM (A498 [10]): -83.4%; growth at 10 µM (MDA-MB-231): -63.3%; growth at 0.01 µM (CCRF-CEM [11]): 102%; growth at 0.01 µM (A549): 103%; growth at 0.01 µM (NCI-H322M): 95%; growth at 0.01 µM (U-251): 105%; growth at 1 µM [12]: 84%; growth at 10 µM (HT-29): -70%; growth at 10 µM [13]: -43.4%; Activity (Albumin): 72.27% |
| Fc1ccc(-c2nc(Nc3ccc(-c4nc5ccccc5[nH]4)cc3)nc(N3CCOCC3)n2)cc1 | -3% | 3.11 µM | > 100 µM | > 100 µM | 3.09 µM | > 100 µM | > 100 µM | 1.92 µM | 9.23 µM | 4.21 µM | 1.91 µM | 9.33 µM | 4.17 µM | 1.63 µM | 8.47 µM | 3.72 µM | 1.62 µM | 8.51 µM | 3.72 µM | -70% | growth at 0.01 µM (A498 [6]): 100%; growth at 0.1 µM (K562): 101%; growth at 0.1 µM (EKVX): 91%; growth at 0.1 µM [7]: 97%; growth at 100 µM (SK-MEL-28): -36%; growth at 100 µM (786-0 [8]): -68%; growth at 10 µM [9]: 33.7%; growth at 10 µM (A498 [10]): -32.1%; growth at 10 µM (MDA-MB-231): 5.74%; growth at 0.01 µM (CCRF-CEM [11]): 102%; growth at 0.01 µM (A549): 95%; growth at 0.01 µM (NCI-H322M): 101%; growth at 0.01 µM (U-251): 101%; growth at 1 µM [12]: 86%; growth at 10 µM (HT-29): -35%; growth at 10 µM [13]: 34.1%; Activity (Albumin): 86.8% |
